In the library only some 5.1% were active in any assay of this set; here they are far more common.
APP 5'UTR act = activators of APP 5'UTR luciferase reporter, primary screen, SH-SY5Y cells | SH-SY5Y APP 5'UTR luciferase reporter, luminescence; zero percent = DMSO vehicle wells | activation, % at 2 µM | 190,000 compounds, 1% hits | AID 1276, 2008;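 active = activation above a set limit, based on mean plus 3 SD of controls, cut at about 140% in these data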
NF-kB expr up = activators of NF-kB expression in neurons, primary screen, cell-based, HTS; fold change at 12.5 µM; human neuronal cells, NF-kB reporter expression; active compounds read high; 190,000 compounds, 1.6% hits; in the data active = fold change above about 3.3
STAT3 act-1 = IL-6 driven STAT3 reporter potentiators, primary screen, U3A cells, luciferase, luminescence, MLSCN library; IL-6 STAT3-luciferase reporter; 100% = signal with IL-6 EC80 alone; 190,000 compounds, 0.91% hits; AID 871, 2007; activation (% of control), % at 5.6 µM;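 active = activation above the screen-wide mean of compound activation plus 3 SD, cut at about 130% in these data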;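 also: 0% = background luminescence of wells with medium and substrate only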
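Material: human U3A cells carrying STAT3-luciferase construct. Measured by: reporter luminescence signal. Timing: compound 1 h, then IL-6 6 h at 37 °C.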
STAT1 act-1 = STAT1 signaling activators, primary screen, cell-based, HTS, luciferase reporter; NIH 3T3 STAT1-luciferase reporter, IFN-gamma, luminescence; 100% = IFN-gamma alone, no compound; activation (% of control), % at 5.5 µM; 200,000 compounds, 2.6% hits; AID 932, 2007;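 active = activation above the screen-wide mean activation plus 3 SD, cut at about 130% in these data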;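 also: raw ratio to IFN-gamma control signal so 100% means no change and 0% no light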
STAT1 inh = STAT1 signaling inhibitors, primary screen, cell-based, HTS, luciferase reporter; NIH 3T3 STAT1-luciferase reporter, IFN-gamma, luminescence; inhibition, % at 5.5 µM; 200,000 compounds, 0.35% hits; AID 920, 2007;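 active = inhibition above a set limit, the mean inhibition across all tested compounds plus 3 SD, cut at about 34% in these data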;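 also: 0% = IFN-gamma with DMSO and 100% = IFN-gamma with 300 µM nifuroxazide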
STAT3 blocker = IL-6 driven STAT3 reporter inhibitors, primary screen, U3A cells, luciferase, luminescence, MLSCN library | IL-6 STAT3-luciferase reporter; host cell line lacks STAT1 | AID 862, 2007 | 190,000 compounds, 0.89% hits | inhibition, % at 5.5 µM;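 active = inhibition above the mean inhibition across all screened compounds plus 3 SD, cut at about 44% in these data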;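 also: 0% = DMSO only wells and 100% = 100 µM nifuroxazide control wells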
STAT3 act-2 = STAT3 reporter potentiators, retest of hits, confirmation, U3A cells, luciferase, luminescence | potentiation (% of control), % at 5.7 µM | 1,200 compounds, 64% hits | IL-6 potentiation; U3A cells lack STAT1; 100 means same as IL-6 alone | AID 1267, 2008 | shares compounds with STAT3 act-1;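 active = percent activation of the STAT3 luciferase reporter above a set limit taken from the earlier primary screen, cut at about 130% in these data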;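 also: 0% = background signal of medium plus substrate and 100% = median of IL-6 with DMSO wells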
NFkB act 2 = NF-kB reporter activators in human cells, counter-screen for STAT3 activator project; shares compounds with STAT3 act-1; NF-kappaB reporter activation; activation (% of control), % at 5.7 µM; 1,200 compounds, 11% hits; AID 1309, 2008; in the data active = activation above about 120%;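 also: reporter induced by TNF-alpha stimulation; 100% = median of stimulated DMSO wells and 0% = no signal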
STAT1 act-2 = STAT1 reporter activators, IFN-gamma induced, counter-screen for STAT3 activator project, cell-based, NIH 3T3, luciferase luminescence; shares compounds with STAT3 act-1; NIH 3T3 STAT1-luciferase reporter; activation (% of control), % at 5.7 µM; 1,200 compounds, 13% hits;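 active = activation above the solvent-only control well mean plus 3 SD, set per screening run, cut at about 120% in these data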;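 also: 100% = IFN-gamma with DMSO median signal so 100% means no change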
Active calls of the source: *; . = no result given.

SMILES	APP 5'UTR act	NF-kB expr up	STAT3 act-1	STAT1 act-1	STAT1 inh	STAT3 blocker	STAT3 act-2	NFkB act 2	STAT1 act-2
O=C(O)c1cc(Cl)c2ccccc2c1O	29	0.91	139*	100	4	-44	130	109	107
O=C(NCCSc1c[nH]c2ccccc12)c1ccc2c(c1)OCO2	9	1.9	95	103	-2	8	.	.	.
Nc1n[nH]c2ccccc12	-15	1.5	136*	98	1	-44	141*	101	97
CCCOc1ccc(-c2nc(OC)c3ccccc3n2)cc1	0	1.7	142*	106	-7	-42	152*	105	100
COc1ccc(/C=N/N(C)c2cc(=O)n(C)c(=O)[nH]2)cc1OC	-3	1.3	97	99	2	6	.	.	.
O=C(Cn1cc(C(=O)C(F)(F)F)c2ccccc21)N1CCOCC1	8	1	105	102	-5	-4	.	.	.
CN(C)c1cc(O)c(C(=S)Nc2ccccc2)c(N(C)C)c1	19	0.96	146*	107	-8	-48	136*	110	113
Cc1ccc(OCC(=O)NNC(=O)C2CCCO2)c(C)c1 (centres undefined)	15	.	95	108	-8	12	.	.	.
CC1=CC(=O)c2ccccc2C1=O	22	0.87	118	106	-7	-18	.	.	.
Cc1ccc(Sc2cnn(-c3ccccc3)c(=O)c2Cl)cc1	-7	1.1	142*	98	2	-38	133*	104	98
CCS(=O)(=O)Nc1c(C(=O)O)[nH]c2ccccc12	17	1.3	164*	94	7	-71	169*	102	97
Cc1ccc(NC(=O)c2noc(C(C)C)c2[N+](=O)[O-])cc1	28	1.2	100	98	1	11	.	.	.
Cc1nc2cc(-c3cccc(F)c3)nn2c(N2CCN(C(=O)c3ccco3)CC2)c1C	15	2	137*	97	3	-49	120	114	91
COC(=O)c1cnn(-c2nc3c(C)cccc3s2)c1C	1	2	140*	101	-1	-40	134*	108	116
COC(=O)c1c(C)[nH]c(C(=O)CN2CCOCC2)c1C	0	1.1	139*	91	10	-40	138*	108	99
COc1ccc(C2Nc3ccccc3C(=O)N2NS(=O)(=O)c2ccccc2)cc1 (centres undefined)	8	.	103	102	-1	2	.	.	.
CCOC(=O)CC1C(=O)NCCN1C(=O)c1cc2c(=O)n3ccccc3nc2s1 (centres undefined)	8	1	120	97	3	-19	.	.	.
CCOC(=O)c1c2n(c3ccc(O)cc13)CCC2	7	1.1	163*	102	-2	-72	82	104	102
NC(=O)C1CCN(C(=O)C2CCN(S(=O)(=O)c3ccccc3)CC2)CC1	-30	1.1	100	97	4	9	.	.	.
CCN(CC)S(=O)(=O)c1ccc(N=N/C(C(C)=O)=C(/C)O)cc1	-13	1.1	104	98	2	-5	.	.	.
Oc1ccc(Br)cc1-c1cc(-c2ccco2)[nH]n1	14	2	136*	101	-1	-35	128	107	116
COc1ccc2[nH]c3c(NCCN(C(C)C)C(C)C)ncnc3c2c1	8	0.94	110	100	0	-7	.	.	.
Nc1ccccc1SCC(=O)N1CCc2ccccc21	20	1.8	94	116	-17	10	.	.	.
COc1ccc(NS(=O)(=O)c2cccc(-c3nnc4n3CCCCC4)c2)cc1	-6	1	106	102	-2	-5	.	.	.
Cc1ccc2nc(SCC(=O)N/N=C/c3ccco3)cc(C)c2c1	21	0.63	88	91	9	16	.	.	.
SMILES	APP 5'UTR act	NF-kB expr up	STAT3 act-1	STAT1 act-1	STAT1 inh	STAT3 blocker	STAT3 act-2	NFkB act 2	STAT1 act-2
CCN(CC)CCNc1nc2cc(OC)c(OC)cc2c2nc(-c3ccccc3)nn12	13	0.43	119	106	-6	-18	.	.	.
CN1CCN(c2ccccc2NC(=O)c2cc3ccccc3o2)CC1	18	0.79	144*	108	-9	-50	126	102	102
COc1ccccc1NC(=O)COC(=O)/C=C/c1ccc2c(c1)OCO2	-3	2	111	116	-20	-3	.	.	.
Clc1nnc(N/N=C/c2ccccc2)c2ccccc12	95	2.5	159*	122	-24	-60	163*	124*	163*
CCOc1ccccc1NC(=O)Cn1nnc(C(=O)NCc2ccco2)c1N	-96	3.7*	138*	107	-7	-37	108	142*	101
Cc1ccc(Nc2nnc(SC/C(O)=C(\C#N)c3nc4ccccc4[nH]3)s2)c(C)c1	-7	0.78	145*	96	5	-60	151*	106	89
O=C(/C(=C(\[O-])c1ccccc1)[n+]1ccc2ccccc2c1)c1ccccc1	18	0.97	138*	103	-4	-44	151*	112	109
CC(=O)Nc1ccc(S(=O)(=O)Nc2nc3ccccc3nc2Nc2ccc3ccccc3c2)cc1	4	1.2	152*	98	2	-56	152*	117	113
O=C(Nc1ccccc1)N1CCN(c2nc3ccccc3s2)CC1	9	1.1	69	100	0	40	.	.	.
CCCn1c(N2CCN(CC(=O)c3c[nH]c4ccccc34)CC2)nc2c1c(=O)[nH]c(=O)n2C	3	0.88	147*	99	1	-53	139*	104	97
CCN(C1CCCCC1)S(=O)(=O)c1ccc(S(=O)(=O)NCCc2ccncc2)cc1	18	1.4	111	102	-1	-6	.	.	.
CC(=O)Nc1ccc(S(=O)(=O)N2CC3(C)CC2CC(C)(C)C3)cc1 (centres undefined)	-12	0.98	137*	94	6	-30	94	108	101
O=C(C1CCCN(S(=O)(=O)c2cccc3cccnc23)C1)N1CCc2ccccc21 (centres undefined)	9	0.75	138*	94	7	-35	135*	101	99
COc1ccc(C(=O)n2nc(-c3ccccc3)nc2SC)cc1	9	1.2	98	104	-4	4	.	.	.

Screens deposited in PubChem by several laboratories.
